Source: ChEMBL document CHEMBL3872254, “Design, synthesis and biological evaluation of alkylamino biphenylamides as Hsp90 C-terminal inhibitors” (Bioorg Med Chem, 2017)
Calls of active or inactive are those of the source. The rule behind the calls is not given here.

Tests used:
[1] = Anti-proliferative activity against human SKBR3 cells over-expressing Her2 measured after 72 hrs by MTS/PMS assay; type: functional, cell-based; conditions: SK-BR-3, 72 h
Outline: (§1)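 Cells grown in 1:1 Advanced DMEM/F12 with non-essential amino acids, 2 mM L-glutamine, penicillin/streptomycin, 10% FBS, 37 °C, 5% CO2; seeded 2000/well, attached overnight. Compound added in DMSO (1% final), 72 h incubation; viable cells by MTS/PMS. 1% DMSO wells set as 100% proliferation; IC50 from separate experiments run in triplicate, mean ± SD of at least two experiments.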

[2] = Anti-proliferative activity against ER positive human MCF7 cells measured after 72 hrs by MTS/PMS assay; type: functional, cell-based; conditions: MCF7, 72 h; outline: as §1
[3] = target: T1, Heat shock protein HSP90 (Homo sapiens) (UniProt P07900+P08238); assay: Inhibition of C-terminal Hsp90 in human PC3MM2 cells assessed as decrease in Hsp90-dependent refolding of thermally denatured luciferase at 0.1 to 100 uM; type: cell-based
Outline: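 Hsp90-dependent luciferase refolding measured in PC3-MM2 cells; compounds tested at 0.1−100 μM against DMSO vehicle, with a reference Hsp90 inhibitor as positive control.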

[4] = target: T1, Heat shock protein HSP90 (Homo sapiens); assay: Inhibition of C-terminal Hsp90 in human MCF7 cells assessed as degradation of Her2 measured after 24 hrs by Western blot method; type: cell-based
Outline: (§2)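 MCF-7 cells cultured as for proliferation, exposed to compound in DMSO (1% final) for 24 h alongside geldanamycin 0.5 μM and DMSO controls. Harvested in cold PBS, lysed 1 h on ice in RIPA with 1 mM PMSF, 2 mM orthovanadate, protease inhibitors; cleared 14000g 10 min 4 °C. BCA-normalized 20 μg protein, reducing SDS-PAGE, nitrocellulose, specific antibodies, HRP secondary, chemiluminescence.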

[5] = target: T1, Heat shock protein HSP90 (Homo sapiens); assay: Inhibition of C-terminal Hsp90 in human MCF7 cells assessed as degradation of Raf-1 measured after 24 hrs by Western blot method; type: cell-based; outline: as §2
[6] = target: T1, Heat shock protein HSP90 (Homo sapiens); assay: Inhibition of C-terminal Hsp90 in human MCF7 cells assessed as degradation of Akt measured after 24 hrs by Western blot method; type: cell-based; outline: as §2
[7] = Effect on actin expression in human MCF7 cells at 0.2 to 10 uM measured after 24 hrs by Western blot method; type: ADME, cell-based; conditions: mcf7, 24 h; outline: as §2

COc1cccc(-c2cc(C(=O)Nc3ccc(-c4ccc(OC5CCN(C)CC5)cc4O)cc3)ccc2OC)c1
IC50 [1]: 3550 nM | IC50 [2]: 4070 nM

COCOc1cc(OC2CCN(C)CC2)ccc1-c1ccc(NC(=O)c2ccc(OC)c(-c3cccc(OC)c3)c2)cc1
IC50 [1]: 1140 nM | IC50 [2]: 1380 nM

COc1cccc(-c2cc(C(=O)Nc3ccc(-c4ccc(OC5CCN(C)CC5)cc4)cc3OCCN(C)C)ccc2OC)c1
IC50 [1]: 840 nM | IC50 [2]: 810 nM

COc1cccc(-c2cc(C(=O)Nc3ccc(-c4ccc(OC5CCN(C)CC5)cc4)cc3)ccc2OC)c1
IC50 [1]: 470 nM | IC50 [2]: 710 nM

COc1cccc(-c2cc(C(=O)Nc3ccc(-c4ccc(OC5CCN(C)CC5)cc4OCCN(C)C)cc3)ccc2OC)c1
inhibition [3]: Active | IC50 [1]: 390 nM | IC50 [2]: 1040 nM

COc1cccc(-c2cc(C(=O)Nc3ccc(-c4ccc(OC5CCN(C)CC5)cc4OC4CCN(C)CC4)cc3)ccc2OC)c1
IC50 [1]: 1160 nM | IC50 [2]: 2540 nM

COc1cccc(-c2cc(C(=O)Nc3ccc(-c4ccc(OC5CCN(C)CC5)cc4OCCCCN(C)C)cc3)ccc2OC)c1
IC50 [1]: 1270 nM | IC50 [2]: 1120 nM

COc1cccc(-c2cc(C(=O)Nc3ccc(-c4ccc(OC5CCN(C)CC5)cc4OC4CCCCC4)cc3)ccc2OC)c1
IC50 [1]: 3240 nM | IC50 [2]: 2360 nM

COc1cccc(-c2cc(C(=O)Nc3ccc(-c4ccc(OC5CCN(C)CC5)c(OCCCN(C)C)c4)cc3)ccc2OC)c1
IC50 [1]: 750 nM | IC50 [2]: 1050 nM

COc1cccc(-c2cc(C(=O)Nc3ccc(-c4ccc(OC5CCN(C)CC5)cc4)c(OCCN(C)C)c3)ccc2OC)c1
IC50 [1]: 650 nM | IC50 [2]: 790 nM

COc1cccc(-c2cc(C(=O)Nc3ccc(-c4ccc(OC5CCN(C)CC5)cc4OCCCO)cc3)ccc2OC)c1
IC50 [1]: 3870 nM | IC50 [2]: 3110 nM

COc1cccc(-c2cc(C(=O)Nc3ccc(-c4ccc(OC5CCN(C)CC5)c(OCCN(C)C)c4)cc3)ccc2OC)c1
IC50 [1]: 400 nM | IC50 [2]: 700 nM

COc1cccc(-c2cc(C(=O)Nc3ccc(-c4ccc(OC5CCN(C)CC5)cc4OCCCN(C)C)cc3)ccc2OC)c1
inhibition [3]: Active | IC50 [1]: 340 nM | IC50 [2]: 840 nM | inhibition [4]: Dose-dependent effect | inhibition [5]: Dose-dependent effect | inhibition [6]: Dose-dependent effect | Activity [7]: Non-Toxic

COc1cccc(-c2cc(C(=O)Nc3ccc(-c4ccc(OC5CCN(C)CC5)cc4)c(OCCCN(C)C)c3)ccc2OC)c1
IC50 [1]: 550 nM | IC50 [2]: 670 nM

COc1cccc(-c2cc(C(=O)Nc3ccc(-c4ccc(OC5CCN(C)CC5)cc4)c(O)c3)ccc2OC)c1
IC50 [1]: 3430 nM | IC50 [2]: 1800 nM

COCOc1cc(-c2ccc(NC(=O)c3ccc(OC)c(-c4cccc(OC)c4)c3)cc2)ccc1OC1CCN(C)CC1
IC50 [1]: 820 nM | IC50 [2]: 990 nM

COc1cccc(-c2cc(C(=O)Nc3ccc(-c4ccc(OC5CCN(C)CC5)cc4)cc3OCCCN(C)C)ccc2OC)c1
IC50 [1]: 690 nM | IC50 [2]: 750 nM

COc1cccc(-c2cc(C(=O)Nc3ccc(-c4ccc(OC5CCN(C)CC5)c(O)c4)cc3)ccc2OC)c1
IC50 [1]: 1560 nM | IC50 [2]: 1220 nM

COc1cccc(-c2cc(C(=O)Nc3ccc(-c4ccc(OC5CCN(C)CC5)cc4OCCCN4C(=O)c5ccccc5C4=O)cc3)ccc2OC)c1
IC50 [1]: 3130 nM | IC50 [2]: 1430 nM

COc1cccc(-c2cc(C(=O)Nc3ccc(-c4ccc(OC5CCN(C)CC5)cc4)cc3O)ccc2OC)c1
IC50 [1]: 910 nM | IC50 [2]: 710 nM

COc1cccc(-c2cc(C(=O)Nc3ccc(-c4ccc(OC5CCN(C)CC5)cc4OCCCOC(C)=O)cc3)ccc2OC)c1
IC50 [1]: 1960 nM | IC50 [2]: 2490 nM
